Screening data: PubChem BioAssay, Johns Hopkins Ion Channel Center
The list is not random: actives were taken first. Their share in the collection is about 3.5%.
MrgX1 ag: activates human MrgX1 receptor signaling; Q96LB2; MrgX1-HEK293 cells, Fluo-4 calcium fluorescence, agonist mode; hits give high values; B-score at 10 µM; hit rate 0.44% among 310,000; AID 588627;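 active = calcium response B-score plate-corrected fluorescence ratio at least 3 library SD, with starting fluorescence B-score inside 5 SD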
Target sequence (Q96LB2 whole entry, looked up): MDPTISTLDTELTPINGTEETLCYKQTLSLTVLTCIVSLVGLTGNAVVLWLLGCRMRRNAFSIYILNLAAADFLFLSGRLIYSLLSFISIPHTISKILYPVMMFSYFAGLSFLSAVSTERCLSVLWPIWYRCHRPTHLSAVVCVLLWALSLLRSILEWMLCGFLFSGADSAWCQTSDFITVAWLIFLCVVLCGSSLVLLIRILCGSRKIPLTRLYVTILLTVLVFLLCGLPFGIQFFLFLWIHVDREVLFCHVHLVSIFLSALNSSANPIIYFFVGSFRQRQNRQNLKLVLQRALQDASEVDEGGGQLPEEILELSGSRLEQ
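Test system: HEK293 cells stably expressing human MrgX1 receptor; amount: 15,000 cells per well; doses: compound delivered in addition one of three; times: overnight plating before 1 h dye loading; detection: Fluo-4 NW calcium-flux fluorescence, kinetic read; read-out basis: B-scored fluorescence response ratio; controls: positive and negative controls per plate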
RGS4 inh: inhibitors of human RGS4; P49798; HEK293 M3R/RGS4 inducible, Fluo-4 calcium flux; hits give high values; triggered by carbachol at its EC20; hit rate 0.45% among 310,000; B-score at 10 µM;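 active = B-score, a plate-corrected calcium signal, over three deviations above library mean, with baseline fluorescence within five deviations of library mean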;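 note: RGS4 expression induced by doxycycline in cells with stable M3 receptor; B-score is computed from the integrated fluorescence ratio over baseline after carbachol; higher B-score means a larger calcium signal and so more RGS4 inhibition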
Target sequence (P49798 whole entry, looked up): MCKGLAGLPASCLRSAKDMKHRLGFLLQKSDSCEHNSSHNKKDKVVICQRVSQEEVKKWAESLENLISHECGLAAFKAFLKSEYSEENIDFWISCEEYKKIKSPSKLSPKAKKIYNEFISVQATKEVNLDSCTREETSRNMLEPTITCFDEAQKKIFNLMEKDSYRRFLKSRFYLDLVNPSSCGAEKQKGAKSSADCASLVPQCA
MrgX1 PAM: allosterically activates human MrgX1 receptor signaling; MrgX1-HEK293, Fluo-4 calcium flux, FDSS; hits give high values; B-score at 10 µM; hit rate 0.63% among 310,000; AID 588675;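 active = plate-corrected calcium response at least 3 library SD above typical, normal starting fluorescence, not activating the receptor alone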;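 note: compound read alongside a low EC10 to EC30 dose of BAM8-22 agonist; peak minus trough fluorescence over baseline measured at the second addition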
RGS4 act: potentiators or activators of RGS4. HEK293 M3R/inducible RGS4, carbachol calcium flux Fluo4; hits give low values. B-score at 10 µM. hit rate 0.92% among 310,000;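 active = B-score of the integrated calcium signal more than 4 SD below the library mean, with starting fluorescence not abnormally high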;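 note: negative B-score means reduced calcium response which marks RGS4 activation or potentiation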
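Material: M3R-expressing HEK293 line, RGS4 induced by doxycycline | Schedule: Overnight RGS4 induction, 30 min dye load 37 °C, 20 min compound RT | Measured by: Fluo4 fluorescence kinetic imaging of calcium | Read-out: Integrated calcium ratio converted to B score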
MrgX1 antag: blocks BAM8-22 activation of human MrgX1 receptor | AID 588676 | hit rate 1.3% among 310,000 | MRGX1-HEK293 calcium flux, Fluo-4, BAM8-22 antagonism; hits give low values | B-score at 10 µM;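 active = calcium-response B-score plate-corrected more than 3 library SD below zero, starting fluorescence within 5 deviations, no agonist response on first addition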;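 note: peak minus trough fluorescence over baseline after final BAM8-22 challenge near maximal dose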
MrgX1 ant reconf: confirmation of human MrgX1 receptor antagonists. remaining BAM8-22 calcium response % of control (hits give low values), % at 10 µM. MrgX1-HEK293, BAM8-22 calcium flux, Fluo-4; hits give low values. shares compounds with MrgX1 antag. hit rate 19% among 2,300;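 active = remaining agonist calcium response no higher than 100% minus 3 SD of agonist-only control wells, with starting fluorescence near control levels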;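 note: agonist BAM8-22 given at a near maximal EC90 to ECmax level; peak minus minimum fluorescence divided by baseline after agonist addition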
HEK293 Ca flux: counter-screen for MrgX1 antagonists: effect in parental HEK293 cells. shares compounds with MrgX1 antag. Fluo-4 calcium fluorescence, FDSS. fluorescence ratio F(max-min)/F0 at 10 µM. hit rate 2% among 4,000. AID 624111;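 active = duplicate-averaged calcium fluorescence ratio at least three times the standard deviation of buffer wells, a nonspecific response in parental cells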
HEK293 Ca counter: activity in parental HEK293 cells without MrgX1. shares compounds with MrgX1 antag. parental HEK293 calcium flux, Fluo-4 fluorescence ratio; hits give high values. fluorescence ratio F(max-min)/F0 at 10 µM. hit rate 0.4% among 4,000. AID 624114;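 active = calcium fluorescence ratio, averaged over duplicates, at least 3 SD of the buffer-well ratio, meaning a nonspecific response in receptor-free cells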;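 note: untransfected parental HEK293 lacking MrgX1 used as counterscreen for MrgX1 allosteric activators; fluorescence change taken during the second addition on a kinetic imager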
HEK293 Ca cntr2: counter-screen for MrgX1 activators: effect in parental HEK293 cells; AID 624115; fluorescence ratio F(max-min)/F0 at 10 µM; shares compounds with MrgX1 antag; Fluo-4 calcium fluorescence (FDSS); hits give high values; hit rate 8.7% among 4,000;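 active = calcium fluorescence ratio at least three times the spread of buffer wells, meaning a non-specific response in parental cells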
* = called active by the depositor.

Screening COc1ccccc1-n1cnnc1SCC(=O)c1cc(C)n(Cc2cccs2)c1C returned MrgX1 ag inactive, RGS4 inh inactive, MrgX1 PAM inactive, RGS4 act inactive and MrgX1 antag inactive.
`COc1ccc(C(=O)COC(=O)c2cc(=O)[nH]c3ccccc23)c(OC)c1` gave MrgX1 ag inactive, RGS4 inh inactive, MrgX1 PAM inactive, RGS4 act inactive and MrgX1 antag inactive.
`O=C(CSc1ccccn1)Nc1ccc(Br)cn1` gave MrgX1 ag inactive, RGS4 inh inactive, MrgX1 PAM inactive, RGS4 act inactive, MrgX1 antag -5.33*, MrgX1 ant reconf inactive, HEK293 Ca flux inactive, HEK293 Ca counter inactive and HEK293 Ca cntr2 inactive.
Screening c1coc(-c2nc(-c3ccco3)c(-c3ccco3)nc2-c2ccco2)c1 returned MrgX1 ag inactive, RGS4 inh inactive, MrgX1 PAM inactive, RGS4 act inactive and MrgX1 antag inactive.
For Cc1cccc(N2CCN(CCCNC(=O)c3ccc(NC(=O)C4=CSCCO4)cc3)CC2C)c1 (stereo not given) the results were MrgX1 ag inactive, RGS4 inh inactive, MrgX1 PAM inactive, RGS4 act inactive and MrgX1 antag inactive.
CCN(CC(=O)Nc1ccc(NC(C)=O)cc1)C(=O)c1ccc2ccccc2c1 was read as MrgX1 ag inactive, RGS4 inh inactive, MrgX1 PAM inactive, RGS4 act inactive, MrgX1 antag -5.1*, MrgX1 ant reconf inactive, HEK293 Ca flux inactive, HEK293 Ca counter inactive and HEK293 Ca cntr2 inactive.
O=C(Nc1ccc(C(=O)N2CCOCC2)cc1)c1cccs1 was read as MrgX1 ag inactive, RGS4 inh inactive, MrgX1 PAM inactive, RGS4 act inactive, MrgX1 antag -6.99*, MrgX1 ant reconf 75.3%*, HEK293 Ca flux inactive, HEK293 Ca counter inactive and HEK293 Ca cntr2 inactive.
`CCN(CC)S(=O)(=O)c1ccc(OC)c(NC(=O)c2ccc3c(c2)OCO3)c1` gave MrgX1 ag inactive, RGS4 inh inactive, MrgX1 PAM inactive, RGS4 act inactive, MrgX1 antag -7.6*, MrgX1 ant reconf inactive, HEK293 Ca flux inactive, HEK293 Ca counter inactive and HEK293 Ca cntr2 inactive.
For CC1Oc2ccccc2C(=O)N(CC(=O)c2ccc3c(c2)OCCO3)C1=O (stereo not given) the results were MrgX1 ag inactive, RGS4 inh inactive, MrgX1 PAM inactive, RGS4 act inactive and MrgX1 antag inactive.
Screening Cc1cc(C)c(NC(=O)C2CCN(c3cnccn3)CC2)c(C)c1 returned MrgX1 ag inactive, RGS4 inh inactive, MrgX1 PAM inactive, RGS4 act inactive, MrgX1 antag -6.1*, MrgX1 ant reconf inactive, HEK293 Ca flux inactive, HEK293 Ca counter inactive and HEK293 Ca cntr2 inactive.
`COC(=O)c1ccccc1S(=O)(=O)NNC(=O)Nc1ccccc1` gave MrgX1 ag inactive, RGS4 inh inactive, MrgX1 PAM inactive, RGS4 act inactive and MrgX1 antag inactive.
For O=C(CSc1nc(-c2ccc(F)cc2)cc(C(F)(F)F)n1)Nc1ccc2c(c1)OCO2 the results were MrgX1 ag inactive, RGS4 inh inactive, MrgX1 PAM inactive, RGS4 act inactive and MrgX1 antag inactive.
CCOC(=O)c1cc2c(=O)n3ccccc3nc2n(Cc2ccco2)c1=NC(=O)c1ccccc1OCC was read as MrgX1 ag inactive, RGS4 inh inactive, MrgX1 PAM inactive, RGS4 act inactive and MrgX1 antag inactive.
